Data on 27 compounds can be found in ChEMBL document CHEMBL1949537, “Structure-activity studies on the anti-proliferation activity of ajoene analogues in WHCO1 oesophageal cancer cells” (Eur J Med Chem, 2012).

The nature of assay [1]: Antiproliferative activity against human WHCO1 cells after 48 hrs by MTT assay. The assay is classed as functional, cell-based. The settings on record: WHCO1, 48 h. The gist of the method:
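WHCO1 cells (oesophageal SCC line) kept in DMEM with 10% FBS, no antibiotics, 37 °C, 5% CO2. Seeded 2 × 10^3 cells/well, dosed next day at 0.5–200 µM in 0.1% DMSO final; DMSO-only controls. After 48 h, MTT added for 4 h, then SLS/HCl overnight, A595 read. IC50 from variable-slope sigmoidal fit; mean ± SD of three independent determinations.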

Assay [2] relates to WHCO1. Put plainly: Growth inhibition of human WHCO1 cells at 10 uM up to 2 days by Roche xCelligence method. The assay is classed as functional, cell-based. The conditions noted are these: in the assay text read “up to 5 days” for “up to 2 days”. The gist of the method: (§1)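 xCelligence impedance monitoring of WHCO1 growth: 2500 cells/well, treated 24 h after plating with 10 µM compound in 0.1% DMSO. DMSO-only controls. Growth followed continuously as impedance; the system records for up to seven days.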

In assay [3] the test system is WHCO1. Description: Growth inhibition of human WHCO1 cells at 113 uM after 6 days by Roche xCelligence method. The assay is classed as functional, cell-based. The gist of the method:
(§2)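 Real-time impedance (xCelligence) of WHCO1 cells seeded at 5000/well. Compound added 24 h after plating in 0.1% DMSO at 34, 100 or 113 µM; DMSO-only controls. Growth then tracked continuously for a further six days. Each curve is the average of three replicates.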

The nature of assay [4]: Ratio of Z-ajeone IC50 to compound IC50 for human WHCO1 cells. The assay is classed as functional.
Assay [5] deals with WHCO1. Put plainly: Growth inhibition of human WHCO1 cells at 10 uM up to 5 days by Roche xCelligence method. The assay is classed as functional, cell-based. The gist of the method: as §1
Assay [6] concerns WHCO1. Description: Growth inhibition of human WHCO1 cells at 100 uM after 6 days by Roche xCelligence method. In kind it is functional, cell-based. The essentials:
as §2

The nature of assay [7]: Induction of cell cycle arrest in human WHCO1 cells assessed as G0/G1 phase cells at 10 uM after 16 hrs by flow cytometry (reference value: 29.2 +/- 5.2%). In kind it is functional.
Assay [8] is described as follows: Induction of cell cycle arrest in human WHCO1 cells assessed as S phase cells at 10 uM after 16 hrs by flow cytometry (reference value: 45.3 +/- 1.9%). The assay is classed as functional. On the technique in general: In flow cytometry, cells or beads pass a laser one at a time.
Assay [9] is described as follows: Induction of cell cycle arrest in human WHCO1 cells assessed as G2/M phase cells at 10 uM after 16 hrs by flow cytometry (reference value: 25.5 +/- 3.7%). The assay is classed as functional.
Assay [10] relates to WHCO1. Put plainly: Induction of apoptosis in human WHCO1 cells at 10 uM after 16 hrs by Roche cell death ELISA method. In kind it is functional, cell-based. The gist of the method: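 Quadruplicate wells of 5 × 10^3 WHCO1 cells dosed next day at 10 µM in 0.1% DMSO for 16 h; DMSO-only controls. Cytoplasmic fraction assayed for histone-associated DNA fragments by sandwich ELISA (anti-histone-biotin/anti-DNA-POD, 2 h at room temperature, ABTS 15 min). Absorbance read at 405 and 495 nm.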

The nature of assay [11]: Induction of apoptosis in human WHCO1 cells assessed as caspase 3 activation using Ac-DEVD-AFC as substrate at 25 uM after 24 hrs by fluorimetry relative to control. The assay is classed as functional. The gist of the method:
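WHCO1 cells (1.8 × 10^6) seeded in triplicate and dosed next day at 25 µM with 0.1% DMSO for 24 h. Controls received medium or 0.1% DMSO. Lysates captured on anti-caspase-3 coated wells for 1 h at 37 °C, then fluorogenic substrate added. Fluorescence (ex 390/em 505 nm) read at 0 and 120 min at 37 °C; activity is the ΔFU.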

Assay [12] concerns WHCO1. Description: Growth inhibition of human WHCO1 cells at 34 uM after 6 days by Roche xCelligence method. In kind it is functional, cell-based. The gist of the method:
as §2

Active and inactive are the calls of the source. The rule behind the calls is not given here.

`C=CCSS/C=C\C[S+]([O-])CCCO` (stereo not drawn): the IC50 (in general, the point on the concentration scale where inhibition reaches its midpoint) in assay [1] turned out to be 38 µM.
On to `C=CCSS/C=C/C[S+]([O-])CCCN1C(=O)c2ccccc2C1=O` (stereo not drawn), for which, in assay [1], the half-maximal inhibitory concentration (IC50) was found to be 68 µM.
Consider `C=CCSS/C=C\C[S+]([O-])CC=C` (stereo not drawn) [(Z)-Ajoene], for which, in [1], the IC50 was determined as 25 µM. In the assay with WHCO1 [2], the “growth inhibition (GI)” value is “inactive”.
`C=CCSSC=CC[S+]([O-])Cc1ccccc1` (mixture of isomers) gave an IC50 in assay [1] of 8.9 µM.
For `C=CCSSC=CC[S+]([O-])C(C)(C)C` (mixture of isomers), in assay [1], inhibition was half-maximal at 23 µM (IC50).
On the same count and under the same terms, to `C=CCSS/C=C/C[S+]([O-])CCCO` (stereo not drawn) belongs 27 µM; to `CCC[S+]([O-])C/C=C/SSC` (stereo not drawn), 28 µM.
In assay [1], `COc1ccc(CSCCCSSCc2ccc(OC)cc2)cc1` returned an IC50 above 200 µM. Further, the “growth inhibition (GI)” value in the assay on WHCO1 [3] was “inactive”.
As to `CCCSS/C=C/C[S+]([O-])CCC` (stereo not drawn), in assay [1], it took 24 µM to reach half-maximal inhibition (IC50).
Regarding `C=CCSS/C=C/C[S+]([O-])CCC` (stereo not drawn), in assay [1], the half-inhibitory concentration (IC50) was 37 µM.
`C=CCSS/C=C\C[S+]([O-])CCC` (stereo not drawn) had an IC50 in assay [1] of 23 µM.
For the compound `C=CCSS/C=C\C[S+]([O-])CCCOCc1ccc(OC)cc1` (stereo not drawn), in assay [1], the 50% inhibitory concentration (IC50) stood at 21 µM.
For the compound `COc1ccc(C[S+]([O-])CC=CSSCc2ccccc2)cc1` (mixture of isomers), the IC50 in assay [1] is 3.1 µM.
In assay [1], `C=CCSS/C=C/C[S+]([O-])CCCOCc1ccc(OC)cc1` (stereo not drawn) displayed an IC50 of 18 µM. This IC50 lies about 5.8-fold higher than the previous one.
In turn, `C=CCSS/C=C\C[S+]([O-])CCCN1C(=O)c2ccccc2C1=O` (stereo not drawn) gave an IC50 in assay [1] of 33 µM. Compared with the last compound, the IC50 is about 1.8-fold higher.
Consider `COc1ccc(CSSC=CC[S+]([O-])Cc2ccc(OC)cc2)cc1` (stereo not drawn), for which the IC50 in [1] came out at 2.1 µM. Also, the “Ratio IC50” value in assay [4] is on record as 12. The “growth inhibition (GI)” value with WHCO1 [5] and in the assay on WHCO1 [6] was “Active” in each case. The Activity turned out to be 8.03% in assay [7], 13.5% in [8] and 78.6% in assay [9]. Further, the outcome in the assay on WHCO1 [10] was Active. In assay [11], the “fold change (FC)” value stood at 3.
The compound `C=CCSS/C=C/C[S+]([O-])CC=C` (stereo not drawn) [AJOENE] showed an IC50 in assay [1] of 39 µM. Also, the “growth inhibition (GI)” value with WHCO1 [2] is “inactive”.
Take `COc1ccc(C[S+]([O-])CC=CSSCc2ccc(F)cc2)cc1` (mixture of isomers): in assay [1], the concentration for half-maximal inhibition (IC50) was found to be 16 µM.
In the case of `COc1ccc(CSCC=CSSCc2ccc(OC)cc2)cc1`, the concentration for half-maximal inhibition (IC50) in [1] is 0.7 µM. Also, the “growth inhibition (GI)” value with WHCO1 [12] was “Active”. In addition, the Activity amounted to 9.73% in assay [7], 15.9% in assay [8] and 74.4% in assay [9]. In the assay with WHCO1 [10], the outcome was Active.
In the case of `O=c1[nH]cc(F)c(=O)[nH]1` [FLUOROURACIL], in assay [1], the IC50 was found to be 7.9 µM.
`C=CCSSC=CC[S+]([O-])Cc1ccc(OC)cc1` (mixture of isomers) gave an IC50 in assay [1] of 7.4 µM.
Regarding `CCC[S+]([O-])C/C=C\SSC` (stereo not drawn), the midpoint of inhibition in [1], the IC50, lay at 26 µM.
For the compound `COc1ccc(CSSCCC[S+]([O-])Cc2ccc(OC)cc2)cc1` (stereo not drawn), half-maximal inhibition in assay [1] (IC50) required 16 µM. In the assay with WHCO1 [12], the “growth inhibition (GI)” value was “Active”.
Turning to `CCCSS/C=C\C[S+]([O-])CCC` (stereo not drawn), in assay [1], the IC50 is 18 µM.
In assay [1], `COc1ccc(CSC=CCSCc2ccc(OC)cc2)cc1` showed a concentration for half-maximal inhibition (IC50) above 200 µM. The “growth inhibition (GI)” value in the assay on WHCO1 [3] is “inactive”.
`COc1ccc(CS/C=C\C[S+]([O-])Cc2ccc(OC)cc2)cc1` (stereo not drawn) returned an IC50 in assay [1] above 200 µM. The “growth inhibition (GI)” value in the assay with WHCO1 [12] is “inactive”. The Activity is 19.5% in assay [7], 63.1% in assay [8] and 17.4% in assay [9].
Take `COc1ccc(CS/C=C/C[S+]([O-])Cc2ccc(OC)cc2)cc1` (stereo not drawn): in assay [1], the IC50 was above 200 µM. For the same compound, the “growth inhibition (GI)” value in the assay with WHCO1 [12] is “inactive”. In addition, the Activity was determined as 21.5% in assay [7], 67% in [8] and 11.4% in [9].
